Results from different studies.
Protocols differ between the studies behind these lines.
Cell line: A2780
Read-out: cell growth or viability

`C[C@H]1O[C@@H](n2cc(F)c(=O)[nH]c2=O)[C@H](O)[C@@H]1O` gave an IC50 of > 50000 nM (CCK-8; 48 h).
`Nc1ccn([C@@H]2O[C@H](CO)[C@@H](O)C2(F)F)c(=O)n1` gave an IC50 of 4.7 nM (CCK-8; 72 h).
`CC[C@@H]1C=CC(=O)O[C@@H]1C[C@@H](O)[C@H](C)[C@H](OC)[C@@H](C)Cc1ccc(F)cc1` has a GI50 of 215 nM (MTT; 48 h).
With `Cc1[nH]c2ccccc2c1CCNCc1ccc(/C=C/C(=O)NO)cc1` the IC50 was 3.9 nM (crystal violet; 48 h).
`CC[C@@H]1C=CC(=O)O[C@@H]1C[C@@H](OC)[C@H](C)[C@H](OC)[C@@H](C)Cc1ccc(F)cc1` has a GI50 of 1930 nM (MTT; 48 h).
`COc1ccc(C(=O)O[C@@H]2CN3Cc4c(cc5c(c4OC)OCO5)[C@@]24C=C[C@H](OC)C[C@@H]34)cc1` gave an IC50 of > 10000 nM (WST-1).
The GI50 of `CC[C@@H]1C=CC(=O)O[C@@H]1C[C@@H](O)[C@H](C)[C@H](OC)[C@@H](C)Cc1ccccc1` is reported as 81.9 nM (MTT; 48 h).
For `CC(=O)O[C@H]1C(=O)[C@@]2(C)[C@H]([C@H](OC(=O)c3ccccc3)[C@]3(O)C[C@H](OC(=O)[C@H](O)[C@@H](NC(=O)c4ccccc4)c4ccccc4)C(C)=C1C3(C)C)[C@]1(OC(C)=O)CO[C@@H]1C[C@@H]2O`, the IC50 was 8.2 nM (CCK-8; 72 h).
For `COc1ccc(C(=O)O[C@@H]2CN3Cc4c(cc5c(c4OC)OCO5)[C@@]24C=C[C@H](OC)C[C@@H]34)cc1OC`, the IC50 was 6000 nM (WST-1).
With `CC[C@]1(O)C[C@H]2CN(CCc3c([nH]c4ccccc34)[C@@](C(=O)OC)(c3cc4c(cc3OC)N(C=O)[C@H]3[C@@](O)(C(=O)OC)[C@H](OC(C)=O)[C@]5(CC)C=CCN6CC[C@]43[C@@H]65)C2)C1` the IC50 was 0.22 nM (fluorescence; 72 h).
For `CC(C)C(=O)Nc1ccc([N+](=O)[O-])c(C(F)(F)F)c1`, the IC50 was > 50000 nM (CCK-8; 48 h).
With `Cc1ccc2ccc3ccc(C)nc3c2n1.[C-]#[N+]c1ccc(C)cc1.[C-]#[O+].[C-]#[O+].[C-]#[O+].[Re+]` the EC50 was 1400 nM (MTT; 24 h).
The IC50 of `COc1c2c(cc3c1OCO3)[C@]13C=C[C@H](OC)C[C@H]1N(C2)C[C@H]3OC(=O)c1cccc(C)c1` is reported as > 10000 nM (WST-1).
`CCC[C@H](Nc1nc(-c2ccc(NC(=O)NCC)c(OC)c2)ncc1C)c1cccnc1` has an IC50 of 54.6 nM (fluorescence; 72 h).
